Experimental data from ChEMBL document CHEMBL2434854, “Synthesis and anticancer activity of some novel trifluoromethylquinolines carrying a biologically active benzenesulfonamide moiety” (Eur J Med Chem, 2013).

What was measured:
Assay type in all cases: functional, cell-based; call rule not given here
HepG2 = assay: Anticancer activity against human HepG2 cells after 48 hrs by SRB assay
In short: (§1)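 Cells seeded 10^4 cells/well and allowed to attach for 24 h, then exposed to compounds dissolved in DMSO at 10, 25, 50 and 100 μM, triplicate wells per concentration, for 48 h at 37 °C in 5% CO2. Fixed, stained 30 min with 0.4% (wt/vol) SRB in 1% acetic acid, washed four times with 1% acetic acid, dye recovered in Tris-EDTA, absorbance read. IC50 taken from survival curves; doxorubicin reference.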

HT-1080 = assay: Anticancer activity against human HT1080 cells after 48 hrs by SRB assay; conditions: HT-1080, 48 h; in short: as §1
HeLa = assay: Anticancer activity against human HeLa cells after 48 hrs by SRB assay; in short: as §1
[1] = Anticancer activity against human […] cells after 48 hrs by SRB assay; in short: as §1
MDA-MB-231 = assay: Anticancer activity against human MDA-MB-231 cells after 48 hrs by SRB assay; in short: as §1
LoVo = assay: Anticancer activity against human LoVo cells after 48 hrs by SRB assay; in short: as §1
[2] = Homo sapiens, HeLa, 48 h, read-out: IC50
[3] = Homo sapiens, 48 h, read-out: IC50
[4] = Homo sapiens, MDA-MB-231, 48 h, read-out: IC50
[5] = Homo sapiens, LoVo, 48 h, read-out: IC50
[6] = Homo sapiens, HepG2, 48 h, read-out: IC50

Row | SMILES | IC50 (HepG2; hepg2) | IC50 (HT-1080) [µM] | IC50 (HeLa; [2]) [µM] | IC50 [1, 3] [µM] | IC50 (MDA-MB-231; [4]) [µM] | IC50 (LoVo; [5]) [µM] | IC50 (HepG2; [6]) [µM] | IC50 (MDA-MB-231; mda-mb-231) | IC50 (LoVo; lovo) | IC50 (HeLa; hela) | IC50 [1]
1 | O=C(Nc1ccccc1)Nc1ccc(S(=O)(=O)Nc2ccnc3cc(C(F)(F)F)ccc23)cc1 | Not Active | 25.4 | 41 | 24.5 | 52.9 | 30.2 |  |  |  |  | 
2 | NS(=O)(=O)c1ccc(N/C(S)=N\c2ccnc3cc(C(F)(F)F)ccc23)cc1 |  | 31 | 36.6 | 36.6 | 52.9 | 34.5 | 52.2 |  |  |  | 
3 | CC(=O)NS(=O)(=O)c1ccc(N/C(S)=N\c2ccnc3cc(C(F)(F)F)ccc23)cc1 |  | 28.3 | 37.6 | 37.6 | 58.6 | 30 | 28.4 |  |  |  | 
4 | N=C(N)NS(=O)(=O)c1ccc(N/C(S)=N\c2ccnc3cc(C(F)(F)F)ccc23)cc1 |  | 24.3 | 23.9 | 23.9 |  | 23.9 | 33.5 | Not Active |  |  | 
5 | Cc1cc(NS(=O)(=O)c2ccc(N/C(S)=N\c3ccnc4cc(C(F)(F)F)ccc34)cc2)on1 |  | 27.3 | 60.2 | 60.2 | 80.3 |  | 28.5 |  | Not Active |  | 
6 | Cc1noc(NS(=O)(=O)c2ccc(N/C(S)=N\c3ccnc4cc(C(F)(F)F)ccc34)cc2)c1C |  | 27.7 |  | 34 | 27.9 | 67 | 36.8 |  |  | Not Active | 
7 | O=S(=O)(Nc1nccs1)c1ccc(N/C(S)=N\c2ccnc3cc(C(F)(F)F)ccc23)cc1 |  | 27.3 | 95.2 | 27.2 | 24.4 | 67.1 | 28.2 |  |  |  | 
8 | O=S(=O)(Nc1ccccn1)c1ccc(N/C(S)=N\c2ccnc3cc(C(F)(F)F)ccc23)cc1 |  | 28 | 68.8 | 33.5 | 49.3 | 87.5 | 28 |  |  |  | 
9 | O=S(=O)(Nc1ncccn1)c1ccc(N/C(S)=N\c2ccnc3cc(C(F)(F)F)ccc23)cc1 |  | 29.1 |  | 37.8 | 45.2 | 34.7 | 42.1 |  |  | Not Active | 
10 | Cc1ccnc(NS(=O)(=O)c2ccc(N/C(S)=N\c3ccnc4cc(C(F)(F)F)ccc34)cc2)n1 | Not Active | 28.7 | 31 | 31 | 29.8 | 31 |  |  |  |  | 
11 | Cc1cc(C)nc(NS(=O)(=O)c2ccc(N/C(S)=N\c3ccnc4cc(C(F)(F)F)ccc34)cc2)n1 |  | 29.5 | 33 | 43.4 | 52.9 | 40.2 | 72.2 |  |  |  | 
12 | COc1cc(NS(=O)(=O)c2ccc(N/C(S)=N\c3ccnc4cc(C(F)(F)F)ccc34)cc2)nc(OC)n1 |  | 29.5 | 53.8 | 64.5 | 52.1 | 76.7 | 76.7 |  |  |  | 
13 | COc1ncnc(NS(=O)(=O)c2ccc(N/C(S)=N\c3ccnc4cc(C(F)(F)F)ccc34)cc2)c1OC |  | 22.8 |  | 81.8 | 83 | 28.4 | 77.2 |  |  | Not Active | 
14 | NS(=O)(=O)c1ccc(Nc2ccnc3cc(C(F)(F)F)ccc23)cc1 |  | 56.1 | 61.2 | 79 | 34.4 | 26.6 | 50.8 |  |  |  | 
15 | CC(=O)NS(=O)(=O)c1ccc(Nc2ccnc3cc(C(F)(F)F)ccc23)cc1 |  | 41.6 |  | 64.2 | 75.6 | 51.5 | 46 |  |  | Not Active | 
16 | N=C(N)NS(=O)(=O)c1ccc(Nc2ccnc3cc(C(F)(F)F)ccc23)cc1 | Not Active | 49.8 | 41.3 | 55.2 | 28.8 | 24.7 |  |  |  |  | 
17 | Cc1cc(NS(=O)(=O)c2ccc(Nc3ccnc4cc(C(F)(F)F)ccc34)cc2)on1 |  | 33.5 | 97.6 | 74.8 | 74.8 | 33.6 | 33.5 |  |  |  | 
18 | Cc1noc(NS(=O)(=O)c2ccc(Nc3ccnc4cc(C(F)(F)F)ccc34)cc2)c1C |  | 31.9 |  | 53.1 | 39.3 | 36 | 40.8 |  |  | Not Active | 
19 | O=S(=O)(Nc1ccnn1-c1ccccc1)c1ccc(Nc2ccnc3cc(C(F)(F)F)ccc23)cc1 |  | 25.8 | 34.1 | 52.8 | 52.8 | 56.8 | 82.6 |  |  |  | 
20 | O=S(=O)(Nc1nccs1)c1ccc(Nc2ccnc3cc(C(F)(F)F)ccc23)cc1 | Not Active | 40.3 | 70.8 | 66.1 | 90.8 |  |  |  | Not Active |  | 
21 | O=S(=O)(Nc1ccccn1)c1ccc(Nc2ccnc3cc(C(F)(F)F)ccc23)cc1 |  | 41.8 | 44.8 | 30.4 | 18.4 | 20.2 | 46.1 |  |  |  | 
22 | O=S(=O)(Nc1ncccn1)c1ccc(Nc2ccnc3cc(C(F)(F)F)ccc23)cc1 | Not Active | 27.2 | 78.1 | 34.2 | 54.7 | 27.4 |  |  |  |  | 
23 | Cc1ccnc(NS(=O)(=O)c2ccc(Nc3ccnc4cc(C(F)(F)F)ccc34)cc2)n1 | Not Active | 32.5 |  | 62.5 |  |  |  | Not Active | Not Active | Not Active | 
24 | Cc1cc(C)nc(NS(=O)(=O)c2ccc(Nc3ccnc4cc(C(F)(F)F)ccc34)cc2)n1 | Not Active | 32.8 | 32 |  | 36.2 | 44.3 |  |  |  |  | Not Active
25 | COc1cc(NS(=O)(=O)c2ccc(Nc3ccnc4cc(C(F)(F)F)ccc34)cc2)nc(OC)n1 |  | 39.2 | 83.2 | 37.9 |  | 50.4 | 83.8 | Not Active |  |  | 
26 | COc1ncnc(NS(=O)(=O)c2ccc(Nc3ccnc4cc(C(F)(F)F)ccc34)cc2)c1OC |  | 26 |  | 36.9 | 49.4 | 39.9 | 66.1 |  |  | Not Active | 
27 | O=C(Nc1ccccc1)NS(=O)(=O)c1ccc(Nc2ccnc3cc(C(F)(F)F)ccc23)cc1 |  | 17.9 | 35.3 | 18.4 | 18.4 | 19.7 | 27.6 |  |  |  | 
28 | Nc1ccc(S(=O)(=O)Nc2ccnc3cc(C(F)(F)F)ccc23)cc1 |  | 29.6 | 46 | 29.2 | 30.9 | 53.6 | 93.1 |  |  |  | 
29 | COc1cccc2c1C(=O)c1c(O)c3c(c(O)c1C2=O)C[C@@](O)(C(=O)CO)C[C@@H]3O[C@H]1C[C@H](N)[C@H](O)[C@H](C)O1 [DOXORUBICIN] |  | 19.2 | 30.2 | 32.8 | 34 | 24.3 | 27.1 |  |  |  | 
